Measured values taken from ChEMBL document CHEMBL4385606, “3,5,7-Substituted Pyrazolo[4,3- d]pyrimidine Inhibitors of Cyclin-Dependent Kinases and Their Evaluation in Lymphoma Models” (J Med Chem, 2019).
Activity calls are given as the source filed them. No cut-off for these calls is given here.

Assays:
Mus musculus [1] = test: Ex vivo antitumor activity against patient derived VFN-M1 cells xenografted NSG mouse assessed as increase in cleaved caspase 7 expression at 10 mg/kg, iv measured after 24 hrs by immunoblotting analysis; format: functional, organism-based
Outline: (§1)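 Female NSG mice, 8-12 weeks old, implanted s.c. with lymphoma cells. Once tumors were palpable, mice received a single tail-vein i.v. dose (5 or 10 mg/kg) of compound dissolved in PBS. Mice were euthanized 24 h later. Tumors were excised, filtered through 45 µm nylon mesh and lysed, then proteins were analysed by immunoblotting.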

Homo sapiens [2] = species: Homo sapiens; test: Induction of apoptosis in human UPF1H cells assessed as reduction in MCL1 expression at 12.5 to 100 nM after 24 hrs by immunoblot analysis; format: functional, cell-based
Outline: (§2)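 Lymphoma cell lines were cultured as the providers instruct and exposed to compound at several doses or for several times. Lysates were run on SDS-PAGE and blotted to nitrocellulose. Blots were blocked, incubated overnight with primary antibodies diluted in PBS with 5% milk and 0.1% Tween 20, then with peroxidase-conjugated secondaries, and detected by chemiluminescence on a CCD camera.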

Maver1 [3] = test: Antitumor activity against human Maver1 cells xenografted in NSG mouse assessed as inhibition of tumor growth at 9 mg/kg measured on day 13 by caliper method; format: functional, organism-based
Outline: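 MAVER-1 cells implanted s.c. in NSG mice. Groups: vehicle n=6, 9 mg/kg n=8, venetoclax 20 mg/kg n=8, combination n=10. Tumors measured daily by caliper in two perpendicular dimensions. Mean volumes ±SD tracked from therapy start (day 1).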

Mus musculus [4] = test: Ex vivo antitumor activity against human Mino cells xenografted NSG mouse decrease in phosphorylation of Rb at 780 residue at 5 to 10 mg/kg, iv measured after 24 hrs by immunoblotting analysis; format: functional, organism-based; outline: as §1
Homo sapiens [5] = species: Homo sapiens; test: Induction of apoptosis in human UPF1H cells assessed as activation of caspase-7 at 12.5 to 100 nM after 24 hrs by immunoblot analysis; format: functional, cell-based; outline: as §2
Mus musculus [6] = test: Ex vivo antitumor activity against human UPF1H cells xenografted NSG mouse decrease in phosphorylation of Rb at 780 residue at 5 to 10 mg/kg, iv measured after 24 hrs by immunoblotting analysis; format: functional, organism-based; outline: as §1
CDK7/Cyclin H/MNAT1 = CDK7/Cyclin H/MNAT1 (Homo sapiens, UniProt P50613); test: Inhibition of recombinant human N-terminal GST-His6-fused CDK7 (M1 to F346 residues)/N-terminal His-tagged cyclin H (M1 to L323 residues)/N-terminal His6-tagged MAT1 (M1 to S306 residues) expressed in baculovirus infected Sf9 insect cells using (YSPTSPS)2KK as substrate measured in presence of [gamma-33P]ATP
Outline: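 CDK/cyclin complexes tested in triplicate at minimum; IC50 values reported from those replicate determinations.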

Mus musculus [7] = test: Ex vivo antitumor activity against Maver1 xenografted NSG mouse assessed as down regulation of MCL-1 expression at 10 mg/kg, iv measured after 24 hrs by immunoblotting analysis; format: functional, organism-based
Outline: (§3)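 NSG mice bearing palpable s.c. tumors received a single i.v. dose (5 or 10 mg/kg) and were euthanized after 24 h. Excised tumors were filtered through 45 µm nylon mesh, lysed and run on SDS-PAGE, transferred to nitrocellulose, probed overnight with primary antibodies in PBS with 5% milk and 0.1% Tween 20, then peroxidase secondaries, with chemiluminescent detection.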

Maver1 [8] = test: Antitumor activity against human Maver1 cells xenografted in NSG mouse assessed as inhibition of tumor growth at 10 mg/kg, iv administered daily measured every day during compound dosing by caliper method; format: functional, organism-based
Outline: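 Female NSG mice, 8-12 weeks old, given cells s.c.; once all had palpable tumors, daily i.v. tail-vein dosing at 10 mg/kg in PBS. Two perpendicular tumor diameters measured daily by caliper. Study ended when any mouse's tumor reached ≥2 cm. Groups: MINO n=10, MAVER-1 n=12, Hbl-2 n=8, VFN-M1 PDX n=10.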

Mus musculus [9] = test: Ex vivo antitumor activity against Maver1 xenografted NSG mouse assessed as effect on BCL-2 expression at 10 mg/kg, iv measured after 24 hrs by immunoblotting analysis; format: functional, organism-based; outline: as §3
Mus musculus [10] = test: Ex vivo antitumor activity against patient derived VFN-M1 cells xenografted NSG mouse assessed as increase in cleaved caspase 9 expression at 10 mg/kg, iv measured after 24 hrs by immunoblotting analysis; format: functional, organism-based; outline: as §1
Mus musculus [11] = test: Ex vivo antitumor activity against Maver1 xenografted NSG mouse assessed as increase in cleaved caspase7 expression t 10 mg/kg, iv measured after 24 hrs by immunoblotting analysis; format: functional, organism-based; outline: as §3
Maver1 [12] = test: Induction of apoptosis in human Maver1 cells assessed as activation of caspase-7 at 1.5 to 12.5 nM after 24 hrs by immunoblot analysis; format: functional, cell-based; outline: as §2
K562 = test: Antiproliferative activity against human K562 cells assessed as growth inhibition measured after 72 hrs by calcein AM dye-based fluorescence assay; format: functional, cell-based; details: K562, 72 h
Outline: (§4)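 Cells exposed in triplicate to six concentrations for 72 h; calcein AM added for 1 h, live-cell fluorescence read at 485/538 nm (ex/em). GI50 taken from dose-response curves.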

Ramos = test: Antiproliferative activity against human Ramos cells assessed as growth inhibition measured after 72 hrs by calcein AM dye-based fluorescence assay; format: functional, cell-based; outline: as §4
[13] = Antiproliferative activity against human OCI-Ly2 cells assessed as growth inhibition measured after 72 hrs by calcein AM dye-based fluorescence assay; format: functional, cell-based; outline: as §4

CDK7/Cyclin H/MNAT1, sequence (P51946 whole entry, the tested form may be a part): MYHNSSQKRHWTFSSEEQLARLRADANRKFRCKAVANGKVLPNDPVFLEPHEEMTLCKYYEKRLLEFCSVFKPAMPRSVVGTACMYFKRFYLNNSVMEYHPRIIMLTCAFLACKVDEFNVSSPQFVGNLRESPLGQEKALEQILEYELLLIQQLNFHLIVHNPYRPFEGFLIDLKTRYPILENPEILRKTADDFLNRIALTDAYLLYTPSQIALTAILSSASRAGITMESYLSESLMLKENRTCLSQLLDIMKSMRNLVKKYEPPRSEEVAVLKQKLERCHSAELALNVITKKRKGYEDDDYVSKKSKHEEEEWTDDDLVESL
CDK7/Cyclin H/MNAT1, sequence (P50613 whole entry, the tested form may be a part): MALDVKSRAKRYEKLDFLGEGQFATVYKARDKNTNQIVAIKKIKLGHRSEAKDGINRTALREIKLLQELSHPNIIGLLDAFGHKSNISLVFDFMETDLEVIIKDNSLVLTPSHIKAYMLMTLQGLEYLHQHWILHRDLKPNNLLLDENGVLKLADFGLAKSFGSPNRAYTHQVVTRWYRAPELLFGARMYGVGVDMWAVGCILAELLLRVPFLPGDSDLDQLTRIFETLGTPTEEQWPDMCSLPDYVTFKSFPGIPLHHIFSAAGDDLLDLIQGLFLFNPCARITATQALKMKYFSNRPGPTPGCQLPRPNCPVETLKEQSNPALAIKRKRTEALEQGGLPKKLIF
CDK7/Cyclin H/MNAT1, sequence (P51948 whole entry, further chain, the tested form may be a part): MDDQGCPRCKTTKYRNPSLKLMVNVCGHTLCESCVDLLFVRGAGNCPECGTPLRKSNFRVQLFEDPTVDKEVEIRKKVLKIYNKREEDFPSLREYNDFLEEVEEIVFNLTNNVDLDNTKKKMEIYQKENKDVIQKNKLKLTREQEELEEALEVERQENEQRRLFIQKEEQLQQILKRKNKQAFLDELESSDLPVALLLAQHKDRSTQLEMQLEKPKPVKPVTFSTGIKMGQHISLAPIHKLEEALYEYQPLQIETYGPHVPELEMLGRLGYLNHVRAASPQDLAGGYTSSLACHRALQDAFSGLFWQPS

With `CC(C)c1n[nH]c2c(NCc3ccc(-c4ccccn4)cc3)nc(SCCN)nc12` as the molecule, how does the Activity (Mus musculus [1]) read?
The Activity was “Active”.

What about the Activity (Homo sapiens [2]) of the same molecule?
The Activity was “Active”.

And the TGI (Maver1 [3])?
Its TGI is “Active”.

What about the Activity (Mus musculus [4]) of the same molecule?
Its Activity is “Active”.

What about the Activity (Homo sapiens [5]) of the same molecule?
Its Activity is “Active”.

And the Activity (Mus musculus [6])?
Its Activity is “Active”.

And the IC50 (CDK7/Cyclin H/MNAT1)?
The IC50 was 124 nM.

What about the Activity (Mus musculus [7]) of the same molecule?
The Activity was “Active”.

What about the TGI (Maver1 [8]) of the same molecule?
Its TGI is “Active”.

And the Activity (Mus musculus [9])?
Its Activity is “inactive”.

And the Activity (Mus musculus [10])?
The Activity was “Active”.

What about the Activity (Mus musculus [11]) of the same molecule?
Its Activity is “Active”.

What about the Activity (Maver1 [12]) of the same molecule?
The Activity was “Active”.

And the GI50 (K562)?
Its GI50 is 36 nM.

And the IC50 (K562)?
Its IC50 is 36 nM.

What about the GI50 (Ramos) of the same molecule?
Its GI50 is 44 nM.

What about the IC50 (Ramos) of the same molecule?
Its IC50 is 44 nM.

What about the GI50 [13] of the same molecule?
Its GI50 is 23 nM.

What about the IC50 [13] of the same molecule?
Its IC50 is 23 nM.
